Experimental data from ChEMBL document CHEMBL2417395, “Synthesis and biological evaluation of novobiocin analogues as potential heat shock protein 90 inhibitors” (Bioorg Med Chem, 2013).
Calls of active or inactive are those of the source. The rule behind the calls is not given here.

Tests used:
[1] = test system: SK-BR-3; assay: Cell cycle arrest in human SKBR3 cells assessed as accumulation at subG1 phase after 48 hrs by flow cytometric analysis; format: functional, cell-based
[2] = test system: SK-BR-3; assay: Cell cycle arrest in human SKBR3 cells assessed as accumulation at subG1 phase at 12.5 to 25 uM by flow cytometric analysis; format: functional, cell-based; details: TDE = time-dependent effect
[3] = test system: SK-BR-3; assay: Cell cycle arrest in human SKBR3 cells assessed as accumulation at subG1 phase at 12.5 uM after 48 hrs by flow cytometric analysis (reference value: 7 +/- 1%); format: functional
[4] = test system: SK-BR-3; assay: Cell cycle arrest in human SKBR3 cells assessed as accumulation at subG1 phase at 25 uM after 48 hrs by flow cytometric analysis (reference value: 7 +/- 1%); format: functional
[5] = test system: SK-BR-3; assay: Cell cycle arrest in human SKBR3 cells assessed as accumulation at G2/M phase at 12.5 uM after 48 hrs by flow cytometric analysis (reference value: 21 +/- 1%); format: functional
[6] = test system: SK-BR-3; assay: Cell cycle arrest in human SKBR3 cells assessed as accumulation at G2/M phase at 25 uM after 48 hrs by flow cytometric analysis (reference value: 21 +/- 1%); format: functional
[7] = test system: SK-BR-3; assay: Cell cycle arrest in human SKBR3 cells assessed as accumulation at S phase at 12.5 uM after 48 hrs by flow cytometric analysis (reference value: 19 +/- 6%); format: functional
[8] = test system: SK-BR-3; assay: Cell cycle arrest in human SKBR3 cells assessed as accumulation at S phase at 25 uM after 48 hrs by flow cytometric analysis (reference value: 19 +/- 6%); format: functional
[9] = test system: SK-BR-3; assay: Cell cycle arrest in human SKBR3 cells assessed as accumulation at G0/G1 phase at 12.5 uM after 48 hrs by flow cytometric analysis (reference value: 54 +/- 2%); format: functional
[10] = test system: SK-BR-3; assay: Cell cycle arrest in human SKBR3 cells assessed as accumulation at G0/G1 phase at 25 uM after 48 hrs by flow cytometric analysis (reference value: 54 +/- 2%); format: functional
[11] = organism: Oryctolagus cuniculus; assay: Inhibition of HSP90 in rabbit reticulocyte lysate assessed as inhibition of heat-denatured luciferase refolding after 30 mins by luminescence plate reader analysis
Procedure, shortened: (§1)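 Rabbit reticulocyte lysate with ATP regeneration (10 mM phosphocreatine, 1 mM ATP, 17.5 IU creatine kinase) preincubated with compound 20 min on ice; firefly luciferase (100 nM) heat-denatured 40 °C 8 min, diluted 10-fold into lysate; 28 °C, triplicate aliquots luminescence-read at 0, 15, 30, 60 min; mean RLU or % of DMSO.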

[12] = organism: Oryctolagus cuniculus; assay: Inhibition of HSP90 in rabbit reticulocyte lysate assessed as inhibition of heat-denatured luciferase refolding at 100 uM by luminescence plate reader analysis; details: TDE = time-dependent effect; procedure, shortened: as §1
[13] = organism: Mus musculus; assay: Inhibition of HSP90 in mouse 3T3-Y9-B12 cells assessed as activation of HSF1 at 0.78 to 25 uM after overnight incubation by GFP reporter gene assay relative to control; format: cell-based
Procedure, shortened: (§2)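 3T3-Y9-B12 mouse fibroblasts carrying a GFP gene under a minimal heat-shock element; near-confluent monolayers given serial dilutions in triplicate wells overnight, DMSO ≤0.25% vehicle, GA 0.5 µM positive control; after PBS wash, fluorescence at 485/525 nm, normalized to DMSO.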

[14] = test system: MCF7; assay: Cytotoxicity against ER-positive human MCF7 cells expressing low level of HER2 after 3 days by MTT assay; format: functional, cell-based; details: MCF7, 72 h
Procedure, shortened: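 MCF-7 seeded 2,000 cells/well, serial dilutions added after 24 h, 72 h exposure; MTT at 500 µg/mL final, 3 h at 37 °C, formazan dissolved in DMSO, absorbance 570 nm minus 650 nm background. Triplicates, at least two experiments; IC50 = concentration cutting viable signal by 50% of DMSO control.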

[15] = biological target: T1, Heat shock protein HSP90 (Homo sapiens, UniProt P07900+P08238); assay: Inhibition of HSP90 in human SKBR3 cells assessed as aggregation of intracellular HER2 at 25 uM after 18 hrs by DAPI staining-based immunofluorescence microscopic analysis; format: cell-based; details: SK-BR-3
Procedure, shortened: (§3)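 SKBR3 in chamber slides adhered overnight, treated 18 h, fixed 4% paraformaldehyde, permeabilized 1% Triton X-100, goat-serum block; anti-HER2 (20 µg/mL) then Alexa Fluor 488 secondary (2 µg/mL) on ice, DAPI nuclear counterstain; imaged at 160× with identical exposures. GA 0.5 µM positive control.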

[16] = test system: MCF7; assay: Induction of HSP70 in human MCF7 cells by Western blot analysis; format: cell-based
Procedure, shortened: (§4)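 MCF-7 cells at 70% confluence treated 18 h; floating plus trypsinized cells pooled, lysed in NP-40 buffer (pH 7.4) with protease/phosphatase inhibitors; 20 µg protein on 7.5% SDS-PAGE, nitrocellulose, milk block; probed for HER2 (2.0 µg/mL monoclonal) or HSP72, alkaline-phosphatase secondary, NBT/BCIP development; Ponceau S loading check.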

[17] = biological target: T1, Heat shock protein HSP90; assay: Inhibition of HSP90 in human MCF7 cells assessed as depletion of total HER2 protein level at 12.5 to 25 uM after 18 hrs by Western blot analysis; format: cell-based; procedure, shortened: as §4
[18] = biological target: T1, Heat shock protein HSP90; assay: Inhibition of HSP90 in human MCF7 cells assessed as depletion of total HER2 protein level at 50 uM after 18 hrs by Western blot analysis relative to control; format: cell-based; procedure, shortened: as §4
[19] = test system: SK-BR-3; assay: Cytotoxicity against human SKBR3 cells assessed as growth inhibition at 100 uM after 18 hrs by capillary-based flow cytometric analysis; format: functional, cell-based
Procedure, shortened: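 Short-term viability: SKBR3 cells exposed overnight under the same conditions as the surface-HER2 screen, then stained with a DNA-staining viability reagent; viable cell number counted by capillary flow cytometry.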

[20] = biological target: T1, Heat shock protein HSP90; assay: Inhibition of HSP90 in human SKBR3 cells assessed as depletion of cell surface HER2 protein level at 100 uM after 18 hrs by immunofluorescence-based flow cytometric analysis relative to control; details: SK-BR-3
Procedure, shortened: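 SKBR3 cells treated 18 h at 100 µM (controls: DMSO, GA 0.5 µM, NB 500 µM), trypsinized, blocked in goat serum/PBA (pH 7.6) on ice, anti-HER2 20 µg/mL 30 min then Alexa 488 secondary 2 µg/mL 20 min on ice; mean fluorescence intensity by flow cytometry, isotype antibody control.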

[21] = test system: SK-BR-3; assay: Cytotoxicity against ER-negative human SKBR3 cells expressing high level of HER2 after 3 days by MTT assay; format: functional, cell-based; details: SK-BR-3, 72 h
Procedure, shortened: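 SKBR3 cells in RPMI 1640 with 10% FBS exposed to serial dilutions for 3 days; MTT dye-reduction read-out of relative viable cell number. IC50 taken as concentration giving 50% reduction versus DMSO-treated cells.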

[22] = biological target: T1, Heat shock protein HSP90; assay: Inhibition of HSP90 in human MCF7 cells assessed as depletion of cell surface HER2 protein level after 18 hrs by flow cytometry
[23] = test system: SK-BR-3; assay: Cell cycle arrest in human SKBR3 cells assessed as accumulation at subG1 phase at 0.5 uM after 48 hrs by flow cytometric analysis (reference value: 7 +/- 1%); format: functional
[24] = test system: SK-BR-3; assay: Cell cycle arrest in human SKBR3 cells assessed as accumulation at G2/M phase at 0.5 uM after 48 hrs by flow cytometric analysis (reference value: 21 +/- 1%); format: functional
[25] = test system: SK-BR-3; assay: Cell cycle arrest in human SKBR3 cells assessed as accumulation at S phase at 0.5 uM after 48 hrs by flow cytometric analysis (reference value: 19 +/- 6%); format: functional
[26] = organism: Oryctolagus cuniculus; assay: Inhibition of HSP90 in rabbit reticulocyte lysate assessed as inhibition of heat-denatured luciferase refolding at 0.5 uM by luminescence plate reader analysis; details: TDE = time-dependent effect; procedure, shortened: as §1
[27] = test system: SK-BR-3; assay: Cell cycle arrest in human SKBR3 cells assessed as accumulation at G0/G1 phase at 0.5 uM after 48 hrs by flow cytometric analysis (reference value: 54 +/- 2%); format: functional
[28] = test system: SK-BR-3; assay: Cell cycle arrest in human SKBR3 cells assessed as accumulation at subG1 phase at 1000 uM after 48 hrs by flow cytometric analysis (reference value: 7 +/- 1%); format: functional
[29] = test system: SK-BR-3; assay: Cell cycle arrest in human SKBR3 cells assessed as accumulation at G2/M phase at 1000 uM after 48 hrs by flow cytometric analysis (reference value: 21 +/- 1%); format: functional
[30] = organism: Oryctolagus cuniculus; assay: Inhibition of HSP90 in rabbit reticulocyte lysate assessed as inhibition of heat-denatured luciferase refolding at 500 uM by luminescence plate reader analysis; details: TDE = time-dependent effect; procedure, shortened: as §1
[31] = organism: Mus musculus; assay: Inhibition of HSP90 in mouse 3T3-Y9-B12 cells assessed as activation of HSF1 at 1000 uM after overnight incubation by GFP reporter gene assay relative to control; format: cell-based; procedure, shortened: as §2
[32] = biological target: T1, Heat shock protein HSP90; assay: Inhibition of HSP90 in human SKBR3 cells assessed as aggregation of intracellular HER2 at 1000 uM after 18 hrs by DAPI staining-based immunofluorescence microscopic analysis; format: cell-based; details: SK-BR-3; procedure, shortened: as §3
[33] = test system: SK-BR-3; assay: Cell cycle arrest in human SKBR3 cells assessed as accumulation at S phase at 1000 uM after 48 hrs by flow cytometric analysis (reference value: 19 +/- 6%); format: functional
[34] = test system: SK-BR-3; assay: Cell cycle arrest in human SKBR3 cells assessed as accumulation at G0/G1 phase at 1000 uM after 48 hrs by flow cytometric analysis (reference value: 54 +/- 2%); format: functional

CO[C@@H]1[C@@H](OC(N)=O)[C@@H](O)[C@H](Oc2ccc3cc(NC(=O)c4cc5ccccc5[nH]4)c(=O)oc3c2C)OC1(C)C
Activity [1]: Dose-dependent effect
Activity [2]: tde
Activity [3]: 8%
Activity [4]: 29%
Activity [5]: 18%
Activity [6]: 10%
Activity [7]: 17%
Activity [8]: 10%
Activity [9]: 58%
Activity [10]: 56%
inhibition [11]: Dose-dependent effect
inhibition [12]: tde
fold change (FC) [13]: < 2
IC50 [14]: 6 µM
inhibition [15]: Active
Activity [16]: Active
inhibition [17]: Active
inhibition [18]: 50%
growth inhibition (GI) [19]: Active
inhibition [20]: 40%
IC50 [21]: 10 µM
EC50 [22]: 20 µM

COc1ccc(C(=O)Nc2c(OC)c3ccc(O[C@@H]4OC(C)(C)[C@H](OC)[C@@H](OC(N)=O)[C@H]4O)c(C)c3oc2=O)cc1CC=C(C)C
IC50 [14]: 18 µM
inhibition [18]: 50%
growth inhibition (GI) [19]: Active
inhibition [20]: 40%
IC50 [21]: 19 µM
EC50 [22]: 38 µM

COc1ccc(C(=O)Nc2c(OC)c3ccc(O[C@@H]4OC(C)(C)[C@H](OC)[C@@H](O)[C@H]4O)c(C)c3oc2=O)cc1CC=C(C)C
IC50 [14]: 19 µM
inhibition [18]: 50%
growth inhibition (GI) [19]: Active
inhibition [20]: 40%
IC50 [21]: 25 µM
EC50 [22]: 41 µM

CO[C@@H]1[C@@H](OC(=O)c2ccc(C)[nH]2)[C@@H](O)[C@H](Oc2ccc3c(O)c(NC(=O)c4cc5ccccc5[nH]4)c(=O)oc3c2C)OC1(C)C
growth inhibition (GI) [19]: Active
inhibition [20]: 40%
EC50 [22]: > 50 µM

COC1=C2C[C@@H](C)C[C@H](OC)[C@H](O)[C@@H](C)/C=C(\C)[C@H](OC(N)=O)[C@@H](OC)/C=C\C=C(/C)C(=O)NC(=CC1=O)C2=O [GELDANAMYCIN]
Activity [23]: 16%
Activity [24]: 18%
Activity [25]: 10%
inhibition [11]: Dose-dependent effect
inhibition [26]: tde
Activity [27]: 65%

CO[C@@H]1[C@@H](OC(N)=O)[C@@H](O)[C@H](Oc2ccc3c(O)c(NC(=O)c4ccc(O)c(CC=C(C)C)c4)c(=O)oc3c2C)OC1(C)C [NOVOBIOCIN]
Activity [28]: 38%
Activity [29]: 10%
inhibition [11]: Dose-dependent effect
inhibition [30]: tde
fold change (FC) [31]: 1.5
IC50 [14]: 357 µM
inhibition [32]: Active
inhibition [20]: inactive
Activity [33]: 15%
Activity [34]: 57%
IC50 [21]: 350 µM

CO[C@@H]1[C@@H](OC(N)=O)[C@@H](O)[C@H](Oc2ccc3cc(NC(=O)c4ccc(O)c(CC=C(C)C)c4)c(=O)oc3c2C)OC1(C)C
Activity [1]: Dose-dependent effect
Activity [2]: tde
Activity [3]: 22%
Activity [4]: 48%
Activity [5]: 9%
Activity [6]: 15%
Activity [7]: 10%
Activity [8]: 17%
Activity [9]: 62%
Activity [10]: 43%
inhibition [11]: Dose-dependent effect
inhibition [12]: tde
fold change (FC) [13]: < 2
IC50 [14]: 15 µM
inhibition [15]: Active
inhibition [17]: Active
inhibition [18]: 50%
growth inhibition (GI) [19]: Active
inhibition [20]: 40%
IC50 [21]: 17 µM
EC50 [22]: 24 µM
